Series [1] concerns Liver microsome. Nature of the series: Drug level in Sprague-Dawley rat liver microsomes treated with [14C]-rivoglitazone at 20 uM after 2 to 4 hrs by radio-HPLC/LC-MS/MS analysis in presence of UDPGA, UDPGA/SAM and NADPH-generating system. It counts as ADME.
Series [2] addresses T1, UDP-glucuronosyltransferase 1A3 (Homo sapiens, UniProt P35503).
T1 sequence (P35503 whole entry): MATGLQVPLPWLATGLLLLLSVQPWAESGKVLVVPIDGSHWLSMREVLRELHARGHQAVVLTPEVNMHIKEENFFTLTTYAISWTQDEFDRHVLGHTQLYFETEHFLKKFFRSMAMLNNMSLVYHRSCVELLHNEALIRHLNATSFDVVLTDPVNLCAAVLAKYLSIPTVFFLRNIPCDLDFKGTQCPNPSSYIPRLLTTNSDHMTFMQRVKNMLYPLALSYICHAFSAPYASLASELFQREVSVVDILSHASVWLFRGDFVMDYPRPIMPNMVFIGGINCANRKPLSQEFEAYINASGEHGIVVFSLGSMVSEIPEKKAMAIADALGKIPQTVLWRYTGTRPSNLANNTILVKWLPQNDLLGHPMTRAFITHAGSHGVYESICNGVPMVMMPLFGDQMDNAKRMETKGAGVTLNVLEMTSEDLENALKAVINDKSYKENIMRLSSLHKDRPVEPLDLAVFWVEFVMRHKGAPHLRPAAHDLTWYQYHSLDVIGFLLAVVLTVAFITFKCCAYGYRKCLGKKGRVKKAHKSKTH
Nature of the series: Activity of human UGT1A3 expressed in microsomes isolated from baculovirus infected insect cell assessed as enzyme-mediated 5-(4-((6-hydroxy-1-methyl-1H-benzo[d]imidazol-2-yl)methoxy)benzyl)thiazolidine-2,4-dione formation at 20 uM after 4 hrs by radio-HPLC/LC-MS/MS analysis in presence of NADPH-generating system/SAM. It counts as ADME.

Series [3] can be described thus: Drug metabolism in rat hepatocytes assessed as formation of 3-(4-((6-methoxy-1-methyl-1H-benzo[d]imidazol-2-yl)methoxy)phenyl)-2-(methylthio)propanoic acid at 30 uM after 3 hrs by radio-HPLC/LC-MS/MS analysis in presence of NADPH-generating system/SAM and UDPGA/SAM. It counts as ADME, cell-based, Hepatocyte.
In series [4] the target is Cytochrome P450 2D6 (Homo sapiens, UniProt P10635). Nature of the series: Activity of human CYP2D6 expressed in microsomes isolated from baculovirus infected insect cell assessed as enzyme-mediated 2-((4-((2,4-dioxothiazolidin-5-yl)methyl)phenoxy)methyl)-1-methyl-1H-benzo[d]imidazol-6-yl hydrogen sulfate formation at 20 uM after 2 hrs by radio-HPLC/LC-MS/MS analysis. It counts as ADME. In outline:
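Baculovirus-insect-cell microsomes expressing the human CYP (1 mg/ml protein) were incubated with [14C]rivoglitazone (20 μM) in 50 mM potassium phosphate (pH 7.4) or 100 mM Tris-HCl (pH 7.5) with an NADPH-generating system (2 mM NADP+, 20 mM glucose 6-phosphate, 2 units/ml G6PDH, 10 mM MgCl2) for 2 h at 37°C. Insect-cell control supersomes served as the control. Reactions were stopped with acetonitrile, and the concentrated supernatants were analysed by radio-HPLC, LC-MS and LC-MS/MS.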

The target in series [5] is T2, UDP-glucuronosyltransferase 2B7 (Homo sapiens, UniProt P16662).
T2 sequence (P16662 whole entry): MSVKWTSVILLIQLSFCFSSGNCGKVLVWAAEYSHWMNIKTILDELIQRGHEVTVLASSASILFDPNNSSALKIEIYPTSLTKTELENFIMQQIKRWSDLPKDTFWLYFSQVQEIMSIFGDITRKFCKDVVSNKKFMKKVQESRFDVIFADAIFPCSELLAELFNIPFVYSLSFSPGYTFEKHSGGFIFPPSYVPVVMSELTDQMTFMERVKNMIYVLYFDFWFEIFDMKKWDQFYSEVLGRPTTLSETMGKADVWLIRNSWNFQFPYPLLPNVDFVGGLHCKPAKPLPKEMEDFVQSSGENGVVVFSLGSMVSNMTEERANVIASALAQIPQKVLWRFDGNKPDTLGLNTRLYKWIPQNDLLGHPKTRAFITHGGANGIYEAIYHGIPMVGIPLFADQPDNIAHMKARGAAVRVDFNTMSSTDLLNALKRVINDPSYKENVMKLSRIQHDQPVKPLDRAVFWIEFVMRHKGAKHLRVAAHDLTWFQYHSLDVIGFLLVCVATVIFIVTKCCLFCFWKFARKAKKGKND
Nature of the series: Activity of human UGT2B7 expressed in microsomes isolated from baculovirus infected insect cell assessed as enzyme-mediated 5-(4-((6-methoxy-1H-benzo[d]imidazol-2-yl)methoxy)benzyl)thiazolidine-2,4-dione formation at 20 uM after 4 hrs by radio-HPLC/LC-MS/MS analysis in presence of NADPH-generating system and NADPH-generating system/SAM in presence of UDPGA and UDPGA/SAM. It counts as ADME.

Series [6] addresses Cytochrome P450 3A5 (Homo sapiens, UniProt P20815). Nature of the series: Activity of human CYP3A5 expressed in microsomes isolated from baculovirus infected insect cell assessed as enzyme-mediated 3-(4-((6-methoxy-1-methyl-1H-benzo[d]imidazol-2-yl)methoxy)phenyl)-2-(methylthio)propanamide formation at 20 uM after 2 hrs by radio-HPLC/LC-MS/MS analysis in presence of NADPH-generating system/SAM. It counts as ADME. In outline:
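cDNA-expressed human CYP3A5 in baculovirus-insect-cell microsomes (1 mg/ml protein) was incubated with [¹⁴C]rivoglitazone (20 μM) in 50 mM potassium phosphate (pH 7.4) or 100 mM Tris-HCl (pH 7.5). NADPH-generating system: 2 mM NADP⁺, 20 mM glucose 6-phosphate, 2 units/ml G6PDH, 10 mM MgCl₂. Incubation ran 2 h at 37°C with shaking; insect-cell control supersomes served as control. Acetonitrile stop, supernatant concentrated, then radio-HPLC, LC-MS and LC-MS/MS.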

A short description of series [7]: Drug metabolism in human hepatocytes assessed as formation of 3-(4-((6-methoxy-1-methyl-1H-benzo[d]imidazol-2-yl)methoxy)phenyl)-2-(methylthio)propanoic acid at 30 uM after 3 hrs by radio-HPLC/LC-MS/MS analysis in presence of NADPH-generating system/SAM and UDPGA/SAM. It counts as ADME, cell-based, Hepatocyte.
Series [8] concerns the target T1, UDP-glucuronosyltransferase 1A3. Nature of the series: Activity of human UGT1A3 expressed in microsomes isolated from baculovirus infected insect cell assessed as enzyme-mediated 2-((4-((2,4-dioxothiazolidin-5-yl)methyl)phenoxy)methyl)-1-methyl-1H-benzo[d]imidazol-6-yl hydrogen sulfate formation at 20 uM after 4 hrs by radio-HPLC/LC-MS/MS analysis. It counts as ADME. In outline: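 Alamethicin (50 μg/mg protein, 15 min on ice) pretreated expressed human UGT microsomes (1 mg/ml protein) from baculovirus-infected insect cells. Incubation with [¹⁴C]rivoglitazone (20 μM) in 100 mM Tris-HCl (pH 7.5) with 10 mM MgCl₂, started by 5 mM UDPGA, 4 h at 37°C with shaking. UGT insect-cell control supersomes were run alongside. Acetonitrile stop, concentrated supernatant analysed by radio-HPLC, LC-MS and LC-MS/MS.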

Series [9] concerns Liver microsome. Description: Drug metabolism in human liver microsomes assessed as formation of 2-mercapto-3-(4-((6-methoxy-1-methyl-1H-benzo[d]imidazol-2-yl)methoxy)phenyl)propanamide at 20 uM after 2 hrs by radio-HPLC/LC-MS/MS analysis in presence of NADPH-generating system and NADPH-generating system/SAM. It counts as ADME. On the technique in general: Microsomes from liver hold many membrane-bound enzymes, among them those of drug oxidation.

Chain of Cytochrome P450 3A5 (P20815 whole entry): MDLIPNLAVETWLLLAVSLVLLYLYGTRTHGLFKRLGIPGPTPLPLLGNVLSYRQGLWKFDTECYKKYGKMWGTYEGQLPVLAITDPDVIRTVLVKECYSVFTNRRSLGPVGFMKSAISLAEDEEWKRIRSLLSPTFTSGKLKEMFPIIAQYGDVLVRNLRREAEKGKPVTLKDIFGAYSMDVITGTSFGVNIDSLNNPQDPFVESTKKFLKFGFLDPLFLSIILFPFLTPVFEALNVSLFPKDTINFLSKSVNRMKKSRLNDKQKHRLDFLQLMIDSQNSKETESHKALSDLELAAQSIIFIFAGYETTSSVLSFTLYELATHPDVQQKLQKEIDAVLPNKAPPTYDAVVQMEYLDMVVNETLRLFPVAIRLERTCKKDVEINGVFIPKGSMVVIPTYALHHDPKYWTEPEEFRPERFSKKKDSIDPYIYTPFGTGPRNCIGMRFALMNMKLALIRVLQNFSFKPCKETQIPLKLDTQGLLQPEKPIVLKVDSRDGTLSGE
Chain of Cytochrome P450 2D6 (P10635 whole entry): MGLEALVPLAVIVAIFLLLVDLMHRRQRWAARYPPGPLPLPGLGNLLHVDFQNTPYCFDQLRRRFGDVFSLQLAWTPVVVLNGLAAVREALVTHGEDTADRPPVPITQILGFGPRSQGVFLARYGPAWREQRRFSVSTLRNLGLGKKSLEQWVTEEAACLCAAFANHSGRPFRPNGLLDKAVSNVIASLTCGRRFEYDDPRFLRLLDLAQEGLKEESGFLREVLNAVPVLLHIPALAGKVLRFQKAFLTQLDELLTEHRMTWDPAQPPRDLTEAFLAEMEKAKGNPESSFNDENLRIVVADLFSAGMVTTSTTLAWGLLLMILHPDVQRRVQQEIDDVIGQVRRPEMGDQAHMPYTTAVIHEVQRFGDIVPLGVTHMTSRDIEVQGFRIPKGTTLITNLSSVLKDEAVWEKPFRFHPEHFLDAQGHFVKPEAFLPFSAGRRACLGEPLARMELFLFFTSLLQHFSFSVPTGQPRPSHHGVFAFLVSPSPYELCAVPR

As to `COc1ccc2nc(COc3ccc(CC(S)C(=O)O)cc3)n(C)c2c1` (centres undefined), the Drug metabolism result in series [1] is “metabolite_detected”.
Regarding `COc1ccc2nc(COc3ccc(C[14CH]4SC(=O)NC4=O)cc3)n(C)c2c1.Cl` (racemic), the Drug metabolism result in series [2], in series [3], in series [4], in [5], in series [6] and in [7] was “metabolite_not_detected” throughout. Besides, the results for the Drug metabolism entry in series [8] and in [9] were “metabolite_not_detected” and “metabolite_detected”, respectively.

Values taken from ChEMBL document CHEMBL3526048, “In vitro metabolism of rivoglitazone, a novel peroxisome proliferator-activated receptor γ agonist, in rat, monkey, and human liver microsomes and freshly isolated hepatocytes” (Drug Metab Dispos, 2011).
